These results are taken from ChEMBL document CHEMBL1123453, “Quinazoline antifolates inhibiting thymidylate synthase: benzoyl ring modifications” (J Med Chem, 1986).

For one assay, the target named is T1, Dihydrofolate reductase (Mus musculus, UniProt P00375).
T1 sequence (P00375 whole entry): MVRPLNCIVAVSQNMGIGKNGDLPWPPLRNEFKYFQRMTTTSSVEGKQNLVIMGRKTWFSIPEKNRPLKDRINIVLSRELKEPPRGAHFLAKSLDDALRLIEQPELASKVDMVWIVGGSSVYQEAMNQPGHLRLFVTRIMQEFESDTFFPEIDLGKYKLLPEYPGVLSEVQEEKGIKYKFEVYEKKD
In words: The compound was evaluated in vitro for inhibition of purified L1210 dihydrofolate reductase.

Another assay relates to L1210. In words: The compound was evaluated for the inhibition of growth of L1210 cells in culture. The class given is functional, cell-based. The conditions noted are these: Mus musculus. Summed up:
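L1210 cells grown in culture; growth inhibition reported as the ID50 in μM.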

Assay [1] has as its target T2, Thymidylate synthase (Mus musculus, UniProt P07607). Description: In vitro inhibition of L1210 thymidylate synthase. Summed up:
(§1)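 Thymidylate synthase purified from L1210 cells; IC50 determined, with CB3717 assayed as the reference control alongside each compound.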

The target of assay [2] is T2, Thymidylate synthase. Description: In vitro inhibition of L1210 thymidylate synthase with CB3717 as control. Summed up:
as §1

T2 sequence (P07607 whole entry): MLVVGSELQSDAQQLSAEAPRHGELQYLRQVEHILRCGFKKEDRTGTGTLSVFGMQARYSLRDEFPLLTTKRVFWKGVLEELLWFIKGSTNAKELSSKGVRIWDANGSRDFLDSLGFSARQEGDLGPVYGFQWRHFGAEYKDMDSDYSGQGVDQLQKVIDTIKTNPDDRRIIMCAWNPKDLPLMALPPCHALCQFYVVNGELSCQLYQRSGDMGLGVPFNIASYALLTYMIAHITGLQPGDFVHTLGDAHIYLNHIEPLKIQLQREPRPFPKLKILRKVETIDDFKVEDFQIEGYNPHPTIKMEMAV

As usually defined, the IC50 is the concentration that inhibits the measured activity by half. `C#CCN(Cc1ccc2nc(N)nc(O)c2c1)c1ccc(C(=O)NC(CCC(=O)O)C(=O)O)c(Cl)c1` (configuration not stated): the IC50 at Dihydrofolate reductase was determined as 11 µM; in the assay on L1210, 12 µM; at Thymidylate synthase [1], 0.03 µM; against Thymidylate synthase [2] it was 0.014 µM.
With `C#CCN(Cc1ccc2nc(N)nc(O)c2c1)c1ccc(C(=O)NC(CCC(=O)O)C(=O)O)cc1Cl` (configuration not stated), the IC50 at Dihydrofolate reductase turned out to be 3 µM; in the assay on L1210 it was 72 µM; at Thymidylate synthase [1], 5 µM; at Thymidylate synthase [2], 0.0144 µM.
Turning to `C#CCN(Cc1ccc2nc(N)nc(O)c2c1)c1ccc(C(=O)NC(CCC(=O)O)C(=O)O)c(C)c1` (configuration not stated), the IC50 turned out to be 25 µM against Dihydrofolate reductase, 24 µM with L1210, 0.4 µM at Thymidylate synthase [1] and 0.019 µM against Thymidylate synthase [2].
The corresponding values for `C#CCN(Cc1ccc2nc(N)nc(O)c2c1)c1c(Cl)cc(C(=O)NC(CCC(=O)O)C(=O)O)cc1Cl` (configuration not stated) are 3 µM, 37 µM, > 5 µM and 0.0144 µM.
The compound `C#CCN(Cc1ccc2[nH]c(N)nc(=O)c2c1)c1ccc(C(=O)NC(CCC(=O)O)C(=O)O)cc1` (configuration not stated) showed an IC50 in the assay with L1210 of 7 µM.
